From ChEMBL document CHEMBL2086314, “Synthesis and anticonvulsant activity of new N-Mannich bases derived from 3-(2-fluorophenyl)- and 3-(2-bromophenyl)-pyrrolidine-2,5-diones. Part II” (Bioorg Med Chem, 2012)
Activity calls are given as the source filed them. The calls are words filed in the database; no cut-off is given here.

Tests used:
Mus musculus [1] = assay: Anticonvulsant activity in ip dosed CF-1 albino mouse assessed as protection from maximal electric shock-induced seizures measured after 4 hrs; type: functional; conditions: read-out: MED
Procedure, shortened: (§1)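 Male CF-1 mice dosed ip at 30, 100 or 300 mg/kg, suspension in 0.5% methylcellulose/water. MES: corneal electrodes primed with electrolyte containing anaesthetic, 50 mA, 60 Hz, 0.2 s. Examined 0.5 and 4 h after dosing. Value is the minimum dose protecting half or more of the animals.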

Mus musculus [2] = assay: Neurotoxicity in CF-1 albino mouse assessed as motor impairment at 300 mg/kg, ip measured after 0.5 hrs by rotarod test; type: toxicity, organism-based; set-up: dose 300 mg/kg, route intraperitoneal; conditions: in vivo
Procedure, shortened: (§2)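 Rotarod neurotoxicity in male CF-1 mice given ip doses of 30, 100 or 300 mg/kg (0.5% methylcellulose suspension), examined 0.5 and 4 h after dosing. Impairment means failing to hold balance on the rod for 1 min. Value is the minimum dose causing toxicity in half or more of the animals; response comments are recorded.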

Mus musculus [3] = assay: Neurotoxicity in CF-1 albino mouse assessed as motor impairment at 300 mg/kg, ip measured after 4 hrs by rotarod test; type: toxicity, organism-based; set-up: dose 300 mg/kg, route intraperitoneal; conditions: in vivo; procedure, shortened: as §2
Mus musculus [4] = assay: Anticonvulsant activity in ip dosed CF-1 albino mouse assessed as protection against subcutaneous pentylenetetrazol-induced seizures measured after 0.5 hrs; type: functional; conditions: read-out: MED
Procedure, shortened: (§3)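 scPTZ test in male CF-1 mice. Compound suspended in 0.5% methylcellulose/water, ip at 30, 100 or 300 mg/kg. Pentylenetetrazole 85 mg/kg (CD97, clonic seizures lasting at least 5 s) given subcutaneously at the test time, read at 0.5 and 4 h. Value is the minimum dose protecting half or more of the animals.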

Mus musculus [5] = assay: Anticonvulsant activity in CF-1 albino mouse assessed as protection against subcutaneous pentylenetetrazol-induced seizures at 300 mg/kg, ip measured after 4 hrs; type: functional, organism-based; set-up: dose 300 mg/kg; procedure, shortened: as §3
Mus musculus [6] = assay: Neurotoxicity in CF-1 albino mouse assessed as myoclonic jerks at 300 mg/kg, ip measured after 0.5 hrs by rotarod test; type: toxicity, organism-based; set-up: dose 300 mg/kg, route intraperitoneal; conditions: in vivo
Rattus norvegicus [7] = assay: Anticonvulsant activity in Sprague-Dawley rat assessed as protection from maximum electric shock-induced seizures at 30 mg/kg, po measured after 0.25 hrs; type: functional
Procedure, shortened: (§4)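 Male Sprague–Dawley rats, four per group, given 30 mg/kg orally as a suspension in 0.5% methylcellulose/water. MES stimulus 150 mA, 60 Hz, 0.2 s via corneal electrodes. Tested at 0.25, 0.5, 1, 2 and 4 h; value is rats protected out of four.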

Rattus norvegicus [8] = assay: Anticonvulsant activity in Sprague-Dawley rat assessed as protection from maximum electric shock-induced seizures at 30 mg/kg, po measured after 0.5 hrs; type: functional; procedure, shortened: as §4
Rattus norvegicus [9] = assay: Anticonvulsant activity in Sprague-Dawley rat assessed as protection from maximum electric shock-induced seizures at 30 mg/kg, po measured after 1 hr; type: functional; procedure, shortened: as §4
Rattus norvegicus [10] = assay: Anticonvulsant activity in Sprague-Dawley rat assessed as protection from maximum electric shock-induced seizures at 30 mg/kg, po measured after 2 hrs; type: functional; procedure, shortened: as §4
Rattus norvegicus [11] = assay: Anticonvulsant activity in Sprague-Dawley rat assessed as protection from maximum electric shock-induced seizures at 30 mg/kg, po measured after 4 hrs; type: functional; procedure, shortened: as §4
Rattus norvegicus [12] = assay: Neurotoxicity in Sprague-Dawley rat assessed as motor impairment at 30 mg/kg, po by rotarod test; type: toxicity, organism-based; set-up: dose 30 mg/kg, route oral; conditions: in vivo
Procedure, shortened: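 Male Sprague–Dawley rats, four animals, oral 30 mg/kg in 0.5% methylcellulose/water. Motor impairment on the rotarod (failure to keep balance for 1 min) assessed alongside MES at five times from 0.25 to 4 h.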

Rattus norvegicus [13] = assay: Anticonvulsant activity in po dosed Sprague-Dawley rat assessed as protection from maximum electric shock-induced seizures; type: functional
Procedure, shortened: (§5)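 Male Sprague–Dawley rats dosed orally (0.5% methylcellulose suspension). MES 150 mA, 60 Hz, 0.2 s; rotarod impairment is failure to keep balance for 1 min. Groups of eight, at the previously estimated time of peak effect, with doses varied until at least three points fell in the 10–90% range. ED50/TD50 with 95% confidence intervals from regression; PI = TD50/ED50.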

[14] = Neurotoxicity in po dosed Sprague-Dawley rat assessed as motor impairment measured at time of peak effect by rotarod test; type: toxicity, organism-based; conditions: in vivo; procedure, shortened: as §5
Rattus norvegicus [15] = assay: Anticonvulsant activity in po dosed maximum electric shock-induced Sprague-Dawley rat assessed as time of peak effect; type: functional; procedure, shortened: as §5
Mus musculus [16] = assay: Anticonvulsant activity in CF-1 albino mouse assessed as protection against 6 Hz psychomotor seizure at 100 mg/kg, ip measured after 0.25 hrs; type: functional; conditions: route intraperitoneal
Procedure, shortened: (§6)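 6-Hz psychomotor seizure in male CF-1 mice, compound suspended in 0.5% methylcellulose/water, given ip (100 or 75 mg/kg). Corneal stimulation with 0.2 ms monopolar rectangular pulses at 6 Hz for 3 s, 32 mA, constant-current device. Protected if normal exploratory behaviour resumes within 10 s. Tested 0.25–4 h after dosing; value is mice protected out of four.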

Mus musculus [17] = assay: Anticonvulsant activity in CF-1 albino mouse assessed as protection against 6 Hz psychomotor seizure at 100 mg/kg, ip measured after 0.5 hrs; type: functional; conditions: route intraperitoneal; procedure, shortened: as §6
Mus musculus [18] = assay: Anticonvulsant activity in CF-1 albino mouse assessed as protection against 6 Hz psychomotor seizure at 100 mg/kg, ip measured after 1 hr; type: functional; conditions: route intraperitoneal; procedure, shortened: as §6
Mus musculus [19] = assay: Anticonvulsant activity in CF-1 albino mouse assessed as protection against 6 Hz psychomotor seizure at 100 mg/kg, ip measured after 2 hrs; type: functional; conditions: route intraperitoneal; procedure, shortened: as §6
Mus musculus [20] = assay: Anticonvulsant activity in CF-1 albino mouse assessed as protection against 6 Hz psychomotor seizure at 100 mg/kg, ip measured after 4 hrs; type: functional; conditions: route intraperitoneal; procedure, shortened: as §6
Mus musculus [21] = assay: Anticonvulsant activity in CF-1 albino mouse assessed as protection from maximal electric shock-induced seizures at 300 mg/kg, ip measured after 0.5 hrs; type: functional, organism-based; set-up: dose 300 mg/kg; procedure, shortened: as §1
Rattus norvegicus [22] = species: Rattus norvegicus; assay: Protective index, ratio of TD50 for Sprague-Dawley rat to ED50 for Sprague-Dawley rat assessed as protection from maximum electric shock-induced seizures; type: functional; procedure, shortened: as §5
Mus musculus [23] = assay: Anticonvulsant activity in ip dosed CF-1 albino mouse assessed as protection from maximal electric shock-induced seizures; type: functional
Procedure, shortened: (§7)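 ED50 and TD50 determined in male CF-1 mice after ip dosing (0.5% methylcellulose suspension) at the previously estimated time of peak effect. MES 50 mA, 60 Hz, 0.2 s. Groups of eight, with doses varied until at least three points fell between 10–90% protection or motor impairment. Regression gives ED50/TD50 with 95% confidence intervals; PI = TD50/ED50.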

[24] = Neurotoxicity in ip dosed CF-1 albino mouse assessed as motor impairment by rotarod test; type: toxicity, organism-based; conditions: in vivo
Mus musculus [25] = species: Mus musculus; assay: Protective index, ratio of TD50 for CF-1 albino mouse to ED50 for CF-1 albino mouse assessed as protection from maximum electric shock-induced seizures; type: functional; procedure, shortened: as §7
Mus musculus [26] = assay: Anticonvulsant activity in ip dosed maximal electric shock-induced CF-1 albino mouse assessed as time of peak effect; type: functional; procedure, shortened: as §7
Mus musculus [27] = assay: Anticonvulsant activity in ip dosed CF-1 albino mouse assessed as protection from maximal electric shock-induced seizures measured after 0.5 hrs; type: functional; conditions: read-out: MED; procedure, shortened: as §1
Mus musculus [28] = assay: Neurotoxicity in ip dosed CF-1 albino mouse assessed as motor impairment measured after 0.5 hrs by rotarod test; type: toxicity, organism-based; conditions: in vivo; procedure, shortened: as §2
Mus musculus [29] = assay: Neurotoxicity in CF-1 albino mouse assessed as inability to grasp rotarod at 300 mg/kg, ip measured after 0.5 hrs by rotarod test; type: toxicity, organism-based; set-up: dose 300 mg/kg, route intraperitoneal; conditions: in vivo; procedure, shortened: as §2
Mus musculus [30] = assay: Neurotoxicity in CF-1 albino mouse assessed as motor impairment, ip measured after 4 hrs by rotarod test; type: toxicity, organism-based; conditions: in vivo
Mus musculus [31] = assay: Anticonvulsant activity in CF-1 albino mouse assessed as protection against subcutaneous pentylenetetrazol-induced seizures at 300 mg/kg, ip measured after 0.5 hrs; type: functional, organism-based; set-up: dose 300 mg/kg; procedure, shortened: as §3

Cl.Cl.O=C1CC(c2ccccc2F)C(=O)N1CN1CCN(CCO)CC1 (racemic)
minimal effective dose (Mus musculus [1]): 100 mg/kg | Activity (Mus musculus [2]): Non-toxic | Activity (Mus musculus [3]): Non-toxic | minimal effective dose (Mus musculus [4]): 300 mg/kg | Activity (Mus musculus [5]): inactive | Activity (Mus musculus [6]): Toxic | Activity (Rattus norvegicus [7]): 25% | Activity (Rattus norvegicus [8]): 25% | Activity (Rattus norvegicus [9]): 50% | Activity (Rattus norvegicus [10]): 25% | Activity (Rattus norvegicus [11]): 25% | Activity (Rattus norvegicus [12]): Non-toxic | ED50 (Rattus norvegicus [13]): > 500 mg/kg | TD50 [14]: > 500 mg/kg | Time (Rattus norvegicus [15]): 0.5 h | Activity (Mus musculus [16]): 50% | Activity (Mus musculus [17]): 25% | Activity (Mus musculus [18]): 0% | Activity (Mus musculus [19]): 0% | Activity (Mus musculus [20]): 0%

O=C1CC(c2ccccc2Br)C(=O)N1CN1CCN(c2ccc(F)cc2)CC1 (racemic)
Activity (Mus musculus [21]): inactive | minimal effective dose (Mus musculus [1]): 100 mg/kg | Activity (Mus musculus [2]): Non-toxic | Activity (Mus musculus [3]): Non-toxic | Activity (Rattus norvegicus [7]): 25% | Activity (Rattus norvegicus [8]): 25% | Activity (Rattus norvegicus [9]): 25% | Activity (Rattus norvegicus [10]): 50% | Activity (Rattus norvegicus [11]): 75% | Activity (Rattus norvegicus [12]): Non-toxic | ED50 (Rattus norvegicus [13]): 7.4 mg/kg | TD50 [14]: 62.4 mg/kg | Ratio TD50/ED50 (Rattus norvegicus [22]): 8.43 | Time (Rattus norvegicus [15]): 4 h | ED50 (Mus musculus [23]): 79.9 mg/kg | TD50 [24]: 466 mg/kg | Ratio TD50/ED50 (Mus musculus [25]): 5.83 | Time (Mus musculus [26]): 4 h

O=C1CC(c2ccccc2F)C(=O)N1CN1CCN(Cc2ccccc2)CC1 (racemic)
minimal effective dose (Mus musculus [27]): 300 mg/kg | minimal effective dose (Mus musculus [1]): 300 mg/kg | MTC (Mus musculus [28]): 300 mg/kg | Activity (Mus musculus [3]): Non-toxic | Activity (Mus musculus [29]): Toxic | minimal effective dose (Mus musculus [4]): 300 mg/kg | Activity (Mus musculus [5]): inactive | Activity (Mus musculus [6]): Toxic | Activity (Mus musculus [16]): 0% | Activity (Mus musculus [17]): 25% | Activity (Mus musculus [18]): 0% | Activity (Mus musculus [19]): 0% | Activity (Mus musculus [20]): 0%

O=C1NC(=O)C(c2ccccc2)(c2ccccc2)N1 [PHENYTOIN]
minimal effective dose (Mus musculus [27]): 30 mg/kg | minimal effective dose (Mus musculus [1]): 30 mg/kg | MTC (Mus musculus [28]): 100 mg/kg | MTC (Mus musculus [30]): 100 mg/kg | Activity (Mus musculus [31]): inactive | Activity (Mus musculus [5]): inactive | Activity (Rattus norvegicus [7]): 25% | Activity (Rattus norvegicus [8]): 100% | Activity (Rattus norvegicus [9]): 75% | Activity (Rattus norvegicus [10]): 75% | Activity (Rattus norvegicus [11]): 75% | Activity (Rattus norvegicus [12]): Non-toxic | TD50 [14]: > 100 mg/kg | Ratio TD50/ED50 (Rattus norvegicus [22]): 3.6 | Time (Rattus norvegicus [15]): 2 h | Ratio TD50/ED50 (Mus musculus [25]): 7.74 | Time (Mus musculus [26]): 1 h

O=C1CC(c2ccccc2F)C(=O)N1CN1CCN(c2ccc(F)cc2)CC1 (racemic)
Activity (Mus musculus [21]): inactive | minimal effective dose (Mus musculus [1]): 30 mg/kg | Activity (Mus musculus [2]): Non-toxic | MTC (Mus musculus [30]): 300 mg/kg | Activity (Rattus norvegicus [7]): 0% | Activity (Rattus norvegicus [8]): 0% | Activity (Rattus norvegicus [9]): 0% | Activity (Rattus norvegicus [10]): 25% | Activity (Rattus norvegicus [11]): 50% | Activity (Rattus norvegicus [12]): Non-toxic | ED50 (Mus musculus [23]): 101 mg/kg | TD50 [24]: 166 mg/kg | Ratio TD50/ED50 (Mus musculus [25]): 1.65 | Time (Mus musculus [26]): 4 h
